# From PubChem BioAssay
# MEKK2mut PB1 HTS = signal of MEK5 binding to mutant human MEKK2 PB1 domain; AID 1530; bead flow cytometry, Alexa488-MEK5 binding to MEKK2 mutant; percent response, % at 10 µM; 290,000 tested, 0.35% active; in the data active = percent response above about 24%, passing the limit was not always enough
# UBC13 polyUb = inhibitors of human UBC13 polyubiquitin chain formation; TR-FRET; 330,000 tested, 0.47% active; inhibition, % at 20 µM; AID 485273; in the data active = inhibition above about 45%, passing the limit was not always enough
# MEKK2 WT-MEK5 = raises or lowers MEK5 binding to wildtype human MEKK2 PB1 domain; 290,000 tested, 1.1% active; binding response (% of control), % at 10 µM; AID 1531; Q9Y2U5; bead flow cytometry, Alexa488-MEK5 binding to MEKK2 WT; actives lie on both sides; in the data active = binding response below about 67% or above about 130%
# MEKK3 PB1 HTS = raises or lowers MEK5 binding to the human MEKK3 PB1 domain; AID 1529; binding response (% of control), % at 10 µM; bead-based flow cytometry, Alexa488-MEK5 binding to MEKK3; actives lie on both sides; 0 = blocked by unlabeled MEK5, 100 = vehicle; Q99759; 290,000 tested, 1.4% active;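 active = binding response more than 3 SD above or below the average of its plate-row segment, actives on both sides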;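 note: Alexa488 bead fluorescence after subtracting the streptavidin-only scavenger bead signal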
# Target sequence (Q99759 whole entry, looked up, the tested form may be a part): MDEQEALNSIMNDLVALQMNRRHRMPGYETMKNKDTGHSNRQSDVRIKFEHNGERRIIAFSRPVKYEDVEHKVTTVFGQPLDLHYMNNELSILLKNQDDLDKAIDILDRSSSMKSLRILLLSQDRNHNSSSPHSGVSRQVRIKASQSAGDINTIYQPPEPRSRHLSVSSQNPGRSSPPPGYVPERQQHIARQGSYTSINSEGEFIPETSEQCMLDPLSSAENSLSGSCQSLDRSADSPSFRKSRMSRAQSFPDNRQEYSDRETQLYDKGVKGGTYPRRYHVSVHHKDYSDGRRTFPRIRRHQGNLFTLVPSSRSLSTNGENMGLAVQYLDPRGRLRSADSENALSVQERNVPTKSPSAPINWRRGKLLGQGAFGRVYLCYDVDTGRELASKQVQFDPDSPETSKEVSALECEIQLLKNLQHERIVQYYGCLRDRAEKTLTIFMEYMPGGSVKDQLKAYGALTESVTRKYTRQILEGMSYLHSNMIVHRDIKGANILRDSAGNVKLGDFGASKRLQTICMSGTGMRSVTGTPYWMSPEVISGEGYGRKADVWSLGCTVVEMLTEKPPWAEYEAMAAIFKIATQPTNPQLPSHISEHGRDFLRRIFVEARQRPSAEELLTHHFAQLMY
# Apaf1 inhib = inhibitors of human Apaf-1 apoptosome; inhibition, % at 20 µM; 330,000 tested, 0.71% active; reconstituted apoptosome caspase-3 activity, DEVD-Rh110 fluorescence; active = inhibition of at least 40% at 20 µM
#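 Medium: Hepes buffer, pH 7.5 / System: biochemical Apaf-1 apoptosome reconstitution / Measured by: Rh110 fluorescence, excitation 480 nm, emission 540 nm / Times: compound with Apaf-1, dATP, procaspase-3 30 min, then 50 min reaction, room temperature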
# MEKK2wt confirm = raises or lowers MEK5 binding to wildtype human MEKK2, retest | shares compounds with MEKK3 PB1 HTS | bead flow cytometry, Alexa488-MEK5 binding to MEKK2 WT; actives lie on both sides | binding response (% of control), % at 10 µM | 5,900 tested, 2.4% active | AID 1892; in the data active = binding response below about 16% or above about 210%; inactive = in between
# MEKK2mut confirm = signal of MEK5 binding to mutant human MEKK2, retest; shares compounds with MEKK3 PB1 HTS; 5,900 tested, 2% active; percent response, % at 10 µM; bead flow cytometry, Alexa488-MEK5 binding to MEKK2 mutant; in the data active = percent response mostly above about 71%, no sharp cut-off; inactive = mostly below about 38%;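 note: higher means compound restores mutant binding toward wildtype level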
# MEKK3-MEK5 inh = confirmation of inhibitors of MEK5 binding to human MEKK3; shares compounds with MEKK3 PB1 HTS; binding response (% of control), % at 10 µM; bead flow cytometry, Alexa488-MEK5 binding to MEKK3; stronger effect = lower value; 5,900 tested, 1.8% active;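 active = binding response below 72% of control, or above a set upper limit, though filed actives all read lower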
# Hits are given with their value; i = inactive; nt = no result shown; + = active, no number; [ ] = remark or other dose. Shown are actives, neighbours in structure and some others; about 2.9% of the full set was active somewhere.
SMILES,MEKK2mut PB1 HTS,UBC13 polyUb,MEKK2 WT-MEK5,MEKK3 PB1 HTS,Apaf1 inhib,MEKK2wt confirm,MEKK2mut confirm,MEKK3-MEK5 inh
Cc1ccccc1NC(=O)CCN1C(=O)c2ccccc2C1=O,i,i,i,i,i,nt,nt,nt
C=CCOc1c(Br)cc(/C=N/n2c(CC)n[nH]c2=S)cc1Br,i,i,i,i,i,nt,nt,nt
COC(=O)c1ccc2[nH]c(CO)c(-c3ccccc3)c2c1,i,i,i,i,i,nt,nt,nt
O=C(NCc1ccncc1)C1CCN(S(=O)(=O)c2cccc(C(F)(F)F)c2)CC1,i,i,i,i,i,nt,nt,nt
CCC1=C(c2ccc(C)cc2)S(=O)(=O)N=C1N1CCC(C(=O)NCCCN2CCCCC2C)CC1 (centres undefined),i,i,i,i,i,nt,nt,nt
COc1ccc(Cl)cc1NC(=O)CN1CCc2ccccc21,i,i,i,i,i,nt,nt,nt
CC(C)=N/N=C(/c1ccc([N+](=O)[O-])cc1)C12CN3CN(CN(C3)C1)C2,+,i,nt,148.0,i,i,i,i
COc1cc(/C=N/NC(=O)C2c3ccccc3Oc3ccccc32)ccc1O,i,i,i,122.0,i,i,i,i
COc1cc(-c2nc(-c3ccc(NC(=O)c4ccc5c(c4)OCO5)cc3)no2)cc(OC)c1OC,i,i,45[inhibitor],i,i,i,i,i
O=S(=O)(c1cccc(NC(=S)N2CCN(c3cccc(Cl)c3)CC2)c1)C(F)F,i,i,i,134.0,i,nt,nt,nt
Cc1ccc2[nH]c3c(=O)n(CC(=O)N4CCN(C)CC4)ncc3c2c1,i,i,i,i,i,nt,nt,nt
Cc1ccccc1-n1nc(C)c2cc(C(=O)N3CCOCC3)sc21,i,i,211,i,i,i,i,i
COc1ccccc1C(=O)NCCC(=O)Nc1cccnc1,i,i,i,73[inhibitor],i,i,i,i
CCCCN(C(=O)CSc1nnc2ccccn12)c1c(N)n(Cc2ccccc2)c(=O)[nH]c1=O,i,i,i,128,i,i,i,i
CCOc1ccc(N(CC(=O)Nc2ccc(OC)cc2)C2=NC3CS(=O)(=O)CC3S2)cc1 (centres undefined),i,i,i,i,i,nt,nt,nt
CCCCCC(=O)Nc1sc(C)c(C)c1C#N,i,i,i,i,i,nt,nt,nt
O=C(CC1NCCc2ccccc21)Nc1ccccc1 (centres undefined),i,i,i,i,i,nt,nt,nt
CCN(CC)CCNC(=O)c1ccc(NC(=O)Cc2ccccc2F)cc1,i,i,i,i,i,nt,nt,nt
COc1ccccc1-c1cc(C(=O)NC2CCN(C)CC2)c2ccc(Cl)c(C)c2n1,28.0,i,155.0,i,i,i,i,i
Cc1nc2c(-c3ccc(F)cc3)c(C)nn2c(C)c1CCC(=O)Nc1ccccc1F,i,i,i,45[inhibitor],i,i,i,i
O=C(COC(=O)CNS(=O)(=O)/C=C/c1ccccc1)Nc1cccc2ccccc12,i,i,i,i,i,nt,nt,nt
O=C(CSc1nc(C2CCCCC2)nc2ccccc12)NCc1ccco1,i,i,-1.0[inhibitor],2.0[inhibitor],i,i,i,i
O=C(C1=C[C@H](c2ccc(C(F)(F)F)cc2)C[C@H](OCCCCO)O1)N1CCOCC1,i,i,i,82[inhibitor],i,i,i,i
Cc1ccc(C2C3=C(CC(C)(C)CC3=O)NC3=C2C(=O)c2ccccc23)cc1 (centres undefined),i,i,i,i,i,nt,nt,nt
O=C(Nc1ccc(F)cc1)OCCN1CCN(Cc2ccccc2)CCC1=O,i,i,2.0[inhibitor],2.0[inhibitor],i,i,i,i
SMILES,MEKK2mut PB1 HTS,UBC13 polyUb,MEKK2 WT-MEK5,MEKK3 PB1 HTS,Apaf1 inhib,MEKK2wt confirm,MEKK2mut confirm,MEKK3-MEK5 inh
O=C(NCc1ccccc1CN1CCCC1)c1cc2cc(Cl)ccc2o1,nt,i,nt,nt,i,nt,nt,nt
Cc1cc(C)c(-n2c(SCc3nc4ccccc4s3)n[nH]c2=O)c(C)c1,i,i,i,130.0,i,i,i,i
CCOC(=O)C1=C(C)Nc2nc3ccccc3n2C1c1ccc(O)cc1 (centres undefined),i,i,i,i,i,nt,nt,nt
CCCn1nc(C(=O)OCC(=O)c2ccc3c(c2)NC(=O)CO3)c2ccccc2c1=O,i,i,i,132.0,i,i,i,i
O=C(Nc1ccc(N2CCOCC2)cc1)C1CCCCC1,i,i,i,82[inhibitor],i,i,i,i
O=C(Cn1cnc2c(nnn2Cc2ccc(F)cc2)c1=O)NCC1CCCO1 (centres undefined),i,i,i,i,i,nt,nt,nt
Cc1ccccc1Cc1c(C)nc2nc(SCC(=O)NCc3ccco3)nn2c1C,i,i,i,i,i,nt,nt,nt
Cc1nn(Cc2ccccc2)c(Cl)c1C(=O)OCC(=O)NC(=O)NC12CC3CC(CC(C3)C1)C2,i,i,i,145.0,i,i,i,i
COc1ccc(C(CNC(=O)c2oc3ccc(F)cc3c2C)N2CCCCC2)cc1 (centres undefined),i,i,i,i,i,nt,nt,nt
O=C(CCCN1C(=O)c2cccc3cccc(c23)C1=O)N1CCN(c2ccccn2)CC1,i,i,i,129.0,i,nt,nt,nt
NC1=NC2(CCCCC2)N=C(Nc2ccc(Br)cc2)N1,i,i,141.0,i,i,i,i,i
Nc1c(C(=O)NCCN2CCOCC2)c2nc3ccccc3nc2n1CCc1ccccc1,i,i,i,i,i,nt,nt,nt
Cc1ccc(C)c(S(=O)(=O)N2CCN(C(=O)c3n[nH]c(=O)c4ccccc34)CC2)c1,nt,i,nt,nt,i,nt,nt,nt
Cc1c(Br)c([N+](=O)[O-])nn1CC(=O)Nc1c(C)n(C)n(-c2ccccc2)c1=O,i,i,i,i,i,nt,nt,nt
COc1ccc(/C=C2/Sc3ccc(C(=O)N4CCc5ccccc5C4)cc3NC2=O)cc1,i,i,i,i,i,nt,nt,nt
COc1ccc(/C=C2\N=C(C)N(c3ccc4ccccc4c3)C2=O)cc1OC,i,i,i,208,i,i,i,i
C=CCSc1nc2c(c(=O)[nH]1)C(c1ccccc1)C(C#N)=C(N)O2 (centres undefined),i,i,i,132.0,i,i,i,i
CCN(CC)CCNC(=O)c1ccc(NC(=O)/C=C/c2ccc3ccccc3n2)cc1,i,i,0.0,i,i,nt,nt,nt
O=C(Nc1nnc(C2CC2)s1)c1n[nH]c(=O)c2ccccc12,i,i,i,i,i,nt,nt,nt
CC(C)c1ccccc1NC(=O)COC(=O)/C=C/c1cccc([N+](=O)[O-])c1,i,i,i,i,i,nt,nt,nt
O=C(Cn1c(=O)c2cccn2c2cccnc21)N1CCN(c2ccc(Cl)cc2)CC1,i,i,i,i,i,nt,nt,nt
Cc1nn(C(C)(C)C)c(NC(=O)c2ccccc2)c1C#N,i,i,i,i,i,nt,nt,nt
Cc1[nH]c2c(ccc3cccnc32)c1C,i,i,i,i,i,nt,nt,nt
